Assay results from ChEMBL document CHEMBL1127348, “3-Amino-5,5-dimethylhexanoic acid. Synthesis, resolution, and effects on carnitine acyltransferases” (J Med Chem, 1994).
Each block holds one molecule with its values, some of them ahead of it.

Experiments:
[1] = biological target: T1, Carnitine O-palmitoyltransferase 1, muscle isoform (Rattus norvegicus, UniProt Q63704); assay: Tested against neonatal rat cardiac myocyte carnitine palmitoyltransferase 1
T1 sequence (Q63704 whole entry): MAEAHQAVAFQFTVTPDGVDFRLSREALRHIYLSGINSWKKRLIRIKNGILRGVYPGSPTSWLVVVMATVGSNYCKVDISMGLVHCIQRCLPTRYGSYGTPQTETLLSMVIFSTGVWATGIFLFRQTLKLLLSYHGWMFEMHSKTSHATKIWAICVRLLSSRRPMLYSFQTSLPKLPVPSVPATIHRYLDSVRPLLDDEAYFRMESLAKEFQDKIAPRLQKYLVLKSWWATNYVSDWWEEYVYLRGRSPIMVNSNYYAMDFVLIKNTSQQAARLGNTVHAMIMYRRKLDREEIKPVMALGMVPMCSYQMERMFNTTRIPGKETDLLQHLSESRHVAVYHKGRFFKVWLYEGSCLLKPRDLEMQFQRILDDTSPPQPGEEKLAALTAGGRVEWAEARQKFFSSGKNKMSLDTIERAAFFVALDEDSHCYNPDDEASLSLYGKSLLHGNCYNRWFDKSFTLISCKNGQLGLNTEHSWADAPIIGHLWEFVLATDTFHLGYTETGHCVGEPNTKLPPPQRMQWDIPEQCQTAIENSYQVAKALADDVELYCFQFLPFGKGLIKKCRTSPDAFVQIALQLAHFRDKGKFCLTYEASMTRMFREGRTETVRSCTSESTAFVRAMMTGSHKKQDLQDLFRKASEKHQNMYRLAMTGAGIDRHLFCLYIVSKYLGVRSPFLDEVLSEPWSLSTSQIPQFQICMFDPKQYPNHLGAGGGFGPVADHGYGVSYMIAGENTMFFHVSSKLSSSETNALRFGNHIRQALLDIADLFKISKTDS

[2] = biological target: T2, Carnitine O-palmitoyltransferase 2, mitochondrial (Rattus norvegicus, UniProt P18886); assay: Tested against neonatal rat cardiac myocyte carnitine palmitoyltransferase 2
T2 sequence (P18886 whole entry): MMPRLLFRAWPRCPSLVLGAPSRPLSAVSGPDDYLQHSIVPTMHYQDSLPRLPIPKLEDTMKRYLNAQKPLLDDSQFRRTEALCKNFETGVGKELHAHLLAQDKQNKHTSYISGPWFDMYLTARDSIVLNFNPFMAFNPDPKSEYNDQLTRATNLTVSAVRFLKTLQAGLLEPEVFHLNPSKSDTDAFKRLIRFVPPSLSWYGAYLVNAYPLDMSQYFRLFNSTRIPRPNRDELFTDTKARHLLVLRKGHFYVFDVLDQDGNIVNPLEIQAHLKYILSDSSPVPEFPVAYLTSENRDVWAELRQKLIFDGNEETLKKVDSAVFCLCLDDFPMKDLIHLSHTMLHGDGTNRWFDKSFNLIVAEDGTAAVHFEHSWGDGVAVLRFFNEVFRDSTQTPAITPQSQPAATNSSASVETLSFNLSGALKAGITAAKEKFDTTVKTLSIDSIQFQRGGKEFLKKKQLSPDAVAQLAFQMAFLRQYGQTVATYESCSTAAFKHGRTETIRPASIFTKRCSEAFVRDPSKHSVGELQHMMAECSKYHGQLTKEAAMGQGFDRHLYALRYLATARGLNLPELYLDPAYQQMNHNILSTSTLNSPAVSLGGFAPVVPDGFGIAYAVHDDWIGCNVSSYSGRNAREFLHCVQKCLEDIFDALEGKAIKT

[3] = biological target: T3, Carnitine O-palmitoyltransferase 1, liver isoform (Rattus norvegicus) (UniProt P32198); assay: Percent inhibition was measured on rat liver carnitine palmitoyltransferase at 5 uM
T3 sequence (whole entry): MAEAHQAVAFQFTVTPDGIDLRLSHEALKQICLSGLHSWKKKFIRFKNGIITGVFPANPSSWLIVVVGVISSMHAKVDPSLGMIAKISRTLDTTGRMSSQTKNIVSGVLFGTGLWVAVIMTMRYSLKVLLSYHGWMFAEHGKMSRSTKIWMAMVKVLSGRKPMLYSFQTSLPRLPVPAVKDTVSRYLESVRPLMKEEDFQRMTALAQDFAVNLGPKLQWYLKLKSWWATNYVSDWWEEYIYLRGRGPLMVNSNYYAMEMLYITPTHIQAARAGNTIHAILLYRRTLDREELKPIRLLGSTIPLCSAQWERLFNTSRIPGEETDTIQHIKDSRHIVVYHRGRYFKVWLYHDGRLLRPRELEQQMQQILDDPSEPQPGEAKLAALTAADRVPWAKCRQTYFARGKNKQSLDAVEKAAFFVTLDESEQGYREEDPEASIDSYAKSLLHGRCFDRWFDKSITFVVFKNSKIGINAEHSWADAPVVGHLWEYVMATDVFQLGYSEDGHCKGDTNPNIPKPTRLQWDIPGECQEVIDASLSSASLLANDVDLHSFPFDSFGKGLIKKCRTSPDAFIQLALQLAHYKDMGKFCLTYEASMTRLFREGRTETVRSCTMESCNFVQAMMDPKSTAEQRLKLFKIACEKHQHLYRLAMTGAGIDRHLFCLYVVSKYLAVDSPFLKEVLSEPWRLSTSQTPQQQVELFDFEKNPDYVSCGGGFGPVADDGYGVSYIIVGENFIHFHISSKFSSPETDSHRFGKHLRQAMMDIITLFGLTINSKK

[4] = biological target: T1, Carnitine O-palmitoyltransferase 1, muscle isoform; assay: Tested against neonatal rat cardiac myocyte carnitine palmitoyltransferase 1; no effect
[5] = substrate: C[N+](C)(C)C[C@H](O)CC(=O)[O-]; assay: (§1) Kinetic constants tested against pigeon breast carnitine acyltransferase; conditions: Columba livia
How it was run: (§2)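 Purified pigeon breast CAT, 25 °C, 1 mL. Reverse: 100 mM MOPS, 5 mM EDTA, 0.25 mM CoASH; started with varying D,L-acetylcarnitine; read at 232 nm. Inhibitor at 0, 5.00 or 10.00 mM final; points mean of 2–5 determinations; nonlinear regression fit.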

[6] = substrate: C[N+](C)(C)CC(N)CC(=O)[O-]; assay: as §1; conditions: Columba livia; how it was run: as §2

inhibition [3]: 64%
Molecule: C[N+](C)(C)CC(N)CC(=O)[O-] (configuration not stated)

Ki [2]: 2200 µM
Molecule: CC(C)(C)C[C@H](O)CC(=O)O

Ki [2]: 6700 µM
Molecule: CC(C)(C)C[C@@H](O)CC(=O)O

inhibition [3]: 15%
Molecule: CC(=O)NC(CC(=O)[O-])C[N+](C)(C)C (configuration not stated)

More lines, now with the values behind:

Molecule: C[N+](C)(C)C[C@H](O)CC(=O)[O-] [LEVOCARNITINE]
Ki [1]: 100 µM | Ki [2]: 100 µM

Molecule: CC(C)(C)CC(O)CC(=O)O (configuration not stated)
Ki [1]: 3600 µM | Ki [2]: 2800 µM

Molecule: CC(C)(C)CC(N)CC(=O)O (configuration not stated)
Ki [2]: 20000 µM | Ki [4]: Not Active

B1: Carnitine O-acetyltransferase (Homo sapiens), P43155 (protein)
chain: MLAFAARTVVKPLGFLKPFSLMKASSRFKAHQDALPRLPVPPLQQSLDHYLKALQPIVSEEEWAHTKQLVDEFQASGGVGERLQKGLERRARKTENWLSEWWLKTAYLQYRQPVVIYSSPGVMLPKQDFVDLQGQLRFAAKLIEGVLDFKVMIDNETLPVEYLGGKPLCMNQYYQILSSCRVPGPKQDTVSNFSKTKKPPTHITVVHNYQFFELDVYHSDGTPLTADQIFVQLEKIWNSSLQTNKEPVGILTSNHRNSWAKAYNTLIKDKVNRDSVRSIQKSIFTVCLDATMPRVSEDVYRSHVAGQMLHGGGSRLNSGNRWFDKTLQFIVAEDGSCGLVYEHAAAEGPPIVTLLDYVIEYTKKPELVRSPLVPLPMPKKLRFNITPEIKSDIEKAKQNLSIMIQDLDITVMVFHHFGKDFPKSEKLSPDAFIQMALQLAYYRIYGQACATYESASLRMFHLGRTDTIRSASMDSLTFVKAMDDSSVTEHQKVELLRKAVQAHRGYTDRAIRGEAFDRHLLGLKLQAIEDLVSMPDIFMDTSYAIAMHFHLSTSQVPAKTDCVMFFGPVVPDGYGVCYNPMEAHINFSLSAYNSCAETNAARLAHYLEKALLDMRALLQSHPRAKL
Km [5]: 300 µM | Km [6]: 3800 µM
